# Experimental data reported in ChEMBL document CHEMBL1177799 (Bioorg Med Chem Lett, 2010).
# How the values were obtained:
# [1] = target: Adenosine receptor A2a (Homo sapiens, UniProt P29274); assay: Displacement of [3H]-ZM241385 from human adenosine A2A receptor expressed in CHO-K1 cells after 1 hr by scintillation counting; type: cell-based
# [2] = target: T1, Adenosine receptor A2b (Homo sapiens, UniProt P29275); assay: Antagonist activity at human adenosine A2B receptor expressed in CHO cells assessed as inhibition of adenosine-induced cAMP production; type: functional, cell-based
# T1 sequence (P29275 whole entry): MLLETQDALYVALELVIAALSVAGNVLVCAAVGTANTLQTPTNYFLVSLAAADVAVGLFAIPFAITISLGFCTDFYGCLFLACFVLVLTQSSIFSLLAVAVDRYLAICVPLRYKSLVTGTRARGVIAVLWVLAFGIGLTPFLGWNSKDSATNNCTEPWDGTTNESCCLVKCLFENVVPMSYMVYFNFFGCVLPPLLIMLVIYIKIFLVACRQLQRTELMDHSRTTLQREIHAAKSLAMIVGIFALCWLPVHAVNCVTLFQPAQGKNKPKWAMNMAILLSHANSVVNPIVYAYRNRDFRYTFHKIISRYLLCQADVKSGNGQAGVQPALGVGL
# Outline: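 CHO cells stably transfected with human A2B receptor, grown overnight as monolayer (7500 cells/well), washed with Krebs buffer, then exposed to compounds in Krebs buffer (final DMSO 1.1%) for 20–25 min. Wells emptied, cells lysed and cAMP measured with an enzyme-fragment complementation cAMP kit for adherent cells.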
# [3] = target: T2, Adenosine receptor A1 (Homo sapiens, UniProt P30542); assay: Displacement of [3H]-DPCPX from human adenosine A1 receptor expressed in CHO-K1 cells after 1 hr by scintillation counting; type: cell-based
# T2 sequence (P30542 whole entry): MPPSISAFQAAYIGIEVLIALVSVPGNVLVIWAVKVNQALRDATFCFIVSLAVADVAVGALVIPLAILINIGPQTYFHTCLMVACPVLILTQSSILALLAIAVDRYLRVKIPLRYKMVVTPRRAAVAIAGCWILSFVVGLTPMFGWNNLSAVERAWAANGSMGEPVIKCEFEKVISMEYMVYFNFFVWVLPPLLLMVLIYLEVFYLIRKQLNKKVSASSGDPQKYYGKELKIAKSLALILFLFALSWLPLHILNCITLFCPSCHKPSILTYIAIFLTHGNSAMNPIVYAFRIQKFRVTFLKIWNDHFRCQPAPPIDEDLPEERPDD
# Outline: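 Commercial human A1 membranes (10 µg/well) in HEPES 50 mM, NaCl 100 mM, MgCl2 1 mM buffer; competition against [3H]-DPCPX (4.8 nM final), 1 h at room temperature with orbital shaking. Filtration harvest on polyethyleneimine-treated (0.5%) glass-fibre plates, air-dried, scintillation counting.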
# [4] = target: T1, Adenosine receptor A2b; assay: Displacement of [3H]ZM241385 from human adenosine A2B receptor expressed in CHO cells after 1 hr by scintillation counting; type: cell-based
# Outline: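 Whole CHO cells expressing human A2B receptor, harvested mechanically from 80% confluent flasks, frozen, then resuspended in assay buffer on assay day. Competition against [3H]ZM241385 (30 nM final), 1 h at room temperature with shaking. Harvest on 0.5% polyethyleneimine-treated filter plates, air-dried, scintillation counting.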
# Sequence of Adenosine receptor A2a (P29274 whole entry): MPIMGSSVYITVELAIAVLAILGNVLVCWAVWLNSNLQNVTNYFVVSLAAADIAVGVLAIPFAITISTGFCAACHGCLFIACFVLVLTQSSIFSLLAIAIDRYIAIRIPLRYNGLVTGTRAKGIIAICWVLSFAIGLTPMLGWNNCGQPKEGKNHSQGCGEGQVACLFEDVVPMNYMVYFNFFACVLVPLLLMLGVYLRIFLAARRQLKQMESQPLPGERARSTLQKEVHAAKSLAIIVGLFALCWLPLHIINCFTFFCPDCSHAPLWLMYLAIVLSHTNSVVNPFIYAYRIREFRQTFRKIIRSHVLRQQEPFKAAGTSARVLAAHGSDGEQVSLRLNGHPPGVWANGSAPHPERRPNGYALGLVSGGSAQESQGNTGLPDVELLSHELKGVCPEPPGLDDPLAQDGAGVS
SMILES,Ki [1],IC50 [2],Ki [3],Ki [4]
COc1ccc(N(C(C)=O)C(F)F)c2sc(NC(=O)c3ccc(F)cc3)nc12,61 nM,230 nM,30 nM,
CCN(C(C)=O)c1ccc(OC)c2nc(NC(=O)c3cnn(C)c3)sc12,41 nM,29 nM,,19 nM
CCN(C(C)=O)c1ccc(OC)c2nc(NC(=O)c3ccc(C(=O)N4CCCC4)cc3)sc12,68 nM,16 nM,50 nM,
COc1ccc(N(CC(N)=O)C(C)=O)c2sc(NC(=O)c3ccc(F)cc3)nc12,160 nM,60 nM,560 nM,
CCN(C(C)=O)c1ccc(OC)c2nc(NC(=O)c3ccc(S(C)(=O)=O)cc3)sc12,92 nM,36 nM,390 nM,19 nM
CCN(C(C)=O)c1ccc(OC)c2nc(NC(=O)c3cc[nH]c3)sc12,18 nM,7 nM,35 nM,
CCN(C(C)=O)c1ccc(OC)c2nc(NC(=O)c3ccc(C(=O)N(C)CCOC)cc3)sc12,26 nM,13 nM,180 nM,13 nM
CCN(C(C)=O)c1ccc(OC)c2nc(NC(=O)c3ccc(F)cc3)sc12,22 nM,12 nM,66 nM,13 nM
COc1ccc(NC(C)=O)c2sc(NC(=O)c3ccc(F)cc3)nc12,250 nM,350 nM,1600 nM,130 nM
CCN(C(C)=O)c1ccc(OC)c2nc(NC(=O)c3ccc(C#N)cc3)sc12,50 nM,28 nM,71 nM,10 nM
COc1ccc(N(C)C(C)=O)c2sc(NC(=O)c3ccc(F)cc3)nc12,39 nM,15 nM,66 nM,22 nM
COCCN(C(C)=O)c1ccc(OC)c2nc(NC(=O)c3ccc(F)cc3)sc12,38 nM,33 nM,110 nM,
CCN(C(C)=O)c1ccc(OC)c2nc(NC(=O)c3ccc(CN(C)S(C)(=O)=O)cc3)sc12,71 nM,19 nM,410 nM,4 nM
CCN(C(C)=O)c1ccc(OC)c2nc(NC(=O)c3cn[nH]c3)sc12,,21 nM,,
COc1ccc(N(C(C)=O)C(C)C)c2sc(NC(=O)c3ccc(F)cc3)nc12,,19 nM,,
CCN(C(C)=O)c1ccc(OC)c2nc(NC(=O)c3ccc(-n4ccnc4)cc3)sc12,77 nM,19 nM,150 nM,8 nM
CCN(C(C)=O)c1ccc(OC)c2nc(NC(=O)c3ccc(NS(C)(=O)=O)cc3)sc12,46 nM,37 nM,110 nM,22 nM
CCN(C(C)=O)c1ccc(OC)c2nc(NC(=O)c3ccc(C(=O)NC)cc3)sc12,84 nM,21 nM,185 nM,

SMILES,Ki [1],IC50 [2],Ki [3],Ki [4]
COc1ccc(N(CC(C)C)C(C)=O)c2sc(NC(=O)c3ccc(F)cc3)nc12,3 nM,23 nM,37 nM,
CCN(C(C)=O)c1ccc(OC)c2nc(NC(=O)c3ccc(-n4cnnn4)cc3)sc12,80 nM,28 nM,130 nM,23 nM
CCN(C(C)=O)c1ccc(OC)c2nc(NC(=O)c3cnn(Cc4cccc(C(F)(F)F)c4)c3)sc12,3 nM,6 nM,6 nM,4 nM
COc1ccc(N(CC(=O)N(C)C)C(C)=O)c2sc(NC(=O)c3ccc(F)cc3)nc12,480 nM,600 nM,1600 nM,
COC(=O)CN(C(C)=O)c1ccc(OC)c2nc(NC(=O)c3ccc(F)cc3)sc12,5 nM,8 nM,23 nM,
COc1ccc(N(CCCO)C(C)=O)c2sc(NC(=O)c3ccc(F)cc3)nc12,29 nM,42 nM,100 nM,
COc1ccc(N(CCO)C(C)=O)c2sc(NC(=O)c3ccc(F)cc3)nc12,98 nM,77 nM,450 nM,
CCN(C(C)=O)c1ccc(OC)c2nc(NC(=O)c3ccc(C(=O)N4CCCCC4)cc3)sc12,100 nM,16 nM,300 nM,4 nM
COc1ccc(N(CC(=O)O)C(C)=O)c2sc(NC(=O)c3ccc(F)cc3)nc12,2200 nM,6000 nM,2600 nM,
CCN(C(C)=O)c1ccc(Cl)c2nc(NC(=O)c3ccc(F)cc3)sc12,15 nM,23 nM,30 nM,
CCN(C(C)=O)c1ccc(OC)c2nc(NC(=O)c3ccc(C(=O)OC)cc3)sc12,170 nM,35 nM,185 nM,15 nM
CCN(C(C)=O)c1ccc(OC)c2nc(NC(=O)c3ccc(CN4CCCC4=O)cc3)sc12,27 nM,28 nM,400 nM,14 nM
COc1ccc(N(CC(F)(F)F)C(C)=O)c2sc(NC(=O)c3ccc(F)cc3)nc12,35 nM,40 nM,42 nM,
CNC(=O)CN(C(C)=O)c1ccc(OC)c2nc(NC(=O)c3ccc(F)cc3)sc12,330 nM,350 nM,790 nM,
CCN(C(C)=O)c1ccc(OC)c2nc(NC(=O)c3cnn(Cc4cccc(F)c4)c3)sc12,3 nM,12 nM,9 nM,6 nM
CCN(C(C)=O)c1ccc(OC)c2nc(NC(=O)c3ccc(C(=O)N4CCN(C)CC4)cc3)sc12,89 nM,38 nM,120 nM,18 nM
CCN(C(C)=O)c1ccc(OC)c2nc(NC(=O)c3ccc(C(=O)N4CCOCC4)cc3)sc12,76 nM,21 nM,160 nM,7 nM
CCN(C(C)=O)c1ccc(OC)c2nc(NC(=O)c3ccc(-n4cccn4)cc3)sc12,66 nM,21 nM,78 nM,18 nM
